Among the data in ChEMBL document CHEMBL4219116, “Adenosine analogs bearing phosphate isosteres as human MDO1 ligands” (Bioorg Med Chem, 2018) are inhibition, ΔTm and Kd values, retold here.

Experiment [1] has as its target T1, ADP-ribose glycohydrolase MACROD1 (Homo sapiens) (UniProt Q9BQ69).
T1 sequence (whole entry): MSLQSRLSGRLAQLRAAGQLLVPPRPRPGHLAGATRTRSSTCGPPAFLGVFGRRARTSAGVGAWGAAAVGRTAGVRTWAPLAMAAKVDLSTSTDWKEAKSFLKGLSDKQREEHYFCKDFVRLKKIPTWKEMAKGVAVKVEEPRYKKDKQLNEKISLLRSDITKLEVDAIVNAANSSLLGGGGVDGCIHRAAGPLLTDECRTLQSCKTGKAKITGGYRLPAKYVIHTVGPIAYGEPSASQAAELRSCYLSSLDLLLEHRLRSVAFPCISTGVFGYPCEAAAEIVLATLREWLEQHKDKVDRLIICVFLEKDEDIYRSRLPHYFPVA
Briefly: Inhibition of recombinant human N-terminal His6-tagged MDO1 (58 to 325 residues) expressed in Escherichia coli Rosetta2 (DE3) at 6.6 mM using mono-ADP-ribosylated SRPK2 as substrate after 1 hr 20 mins by Alphascreen assay. The essentials:
(§1)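 AlphaScreen hydrolysis assay run in quadruplicate, with compound from 6.6 mM to 0.66 μM in half-log dilutions. MDO1 or MDO2 (800 nM final) was added, then mono-ADP-ribosylated SRPK2 (50 nM final), and incubated 1 h 20 min at room temperature. Acceptor/donor beads (5 μg/ml final) were added for 3 h in the dark before reading luminescence.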
A general note: In Alpha technology, singlet oxygen from a donor bead excites a nearby acceptor bead.

In experiment [2] the target is T2, ADP-ribose glycohydrolase MACROD2 (Homo sapiens) (UniProt A1Z1Q3).
T2 sequence (whole entry): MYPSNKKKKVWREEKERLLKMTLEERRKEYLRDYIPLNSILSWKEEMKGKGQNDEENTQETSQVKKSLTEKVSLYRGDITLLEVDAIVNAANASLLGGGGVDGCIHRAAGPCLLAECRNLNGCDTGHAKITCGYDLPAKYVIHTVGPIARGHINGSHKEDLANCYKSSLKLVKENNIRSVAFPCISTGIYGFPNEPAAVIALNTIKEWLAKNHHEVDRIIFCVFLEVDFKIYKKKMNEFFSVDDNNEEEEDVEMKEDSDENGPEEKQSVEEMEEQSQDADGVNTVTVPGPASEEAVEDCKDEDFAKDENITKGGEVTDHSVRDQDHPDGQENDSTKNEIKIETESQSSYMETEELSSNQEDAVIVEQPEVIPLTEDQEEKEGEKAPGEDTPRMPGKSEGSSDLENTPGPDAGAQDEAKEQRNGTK
The experiment in a line: Inhibition of recombinant MDO2 (7 to 243 residues) (unknown origin) expressed in Escherichia coli Rosetta2 (DE3) at 6.6 mM using mono-ADP-ribosylated SRPK2 as substrate after 1 hr 20 mins by Alphascreen assay. The essentials:
as §1

Experiment [3] concerns the target T1, ADP-ribose glycohydrolase MACROD1 (Homo sapiens). Briefly: Inhibition of recombinant human N-terminal His6-tagged MDO1 (58 to 325 residues) expressed in Escherichia coli Rosetta2 (DE3) at 0.8 mM using mono-biotin-ADP-ribosylated SRPK2 as substrate after 16 hrs by Western blot analysis. In a few lines: (§2)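 Substrate was SRPK2 mono-biotin-ADP-ribosylated by ARTD10. 2 μM substrate, 2 μM MDO1 and 0.8–1 mM compound were incubated 16 h in 25 mM HEPES pH 7.5, 100 mM NaCl. The reaction was stopped with Laemmli buffer at 95 °C for 5 min, then run on SDS-PAGE and blotted. Detection used streptavidin-HRP with chemiluminescence. Readout was qualitative, against SRPK2-alone and no-inhibitor controls.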
Background: In western blotting, separated proteins are transferred to a membrane and probed.

Experiment [4] shares this target. Briefly: Inhibition of recombinant human N-terminal His6-tagged MDO1 (58 to 325 residues) expressed in Escherichia coli Rosetta2 (DE3) at 1 mM using mono-biotin-ADP-ribosylated SRPK2 as substrate after 16 hrs by Western blot analysis. In a few lines:
as §2

The target is the same in experiment [5]. Briefly: Inhibition of recombinant human N-terminal His6-tagged MDO1 (58 to 325 residues) expressed in Escherichia coli Rosetta2 (DE3) using mono-biotin-ADP-ribosylated SRPK2 as substrate after 16 hrs by Western blot analysis. The essentials: as §2
Experiment [6] shares this target. The experiment in a line: Binding affinity to human MDO1 assessed as change in melting temperature by DSF method. The essentials:
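Thermal shift read-out: a hydrophobic reporter dye binds the exposed protein core as the protein denatures with rising temperature. ΔTm is taken as the stabilization by ligand.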

The target in experiment [7] is T3, ADP-ribose glycohydrolase MACROD1 (Homo sapiens, UniProt Q9BQ69).
T3 sequence (Q9BQ69 whole entry): T1 sequence (whole entry)
Briefly: Binding affinity to human MDO1 by ITC.

In general, ΔTm refers to the shift of the melting midpoint relative to a reference. One may read the Kd as a measure of binding affinity in units of concentration. High values mean lower affinity, low ones higher affinity.

The source made the active and inactive calls. The rule behind the calls is not given here.

As to `Nc1ncnc2c1ncn2C1OC(CNC(=O)[C@H](CO)NC(=O)OCC2c3ccccc3-c3ccccc32)[C@@H](O)C1O` (single isomer, unassigned), the inhibition entry in experiment [1] and in experiment [2] was “inactive” in each case. Further, in experiment [3], the inhibition result was “Active”.
As for `Nc1ncnc2c1ncn2C1OC(CNC(=O)[C@@H](N)CO)[C@@H](O)C1O` (single isomer, unassigned), in experiment [4], the inhibition result is “inactive”.
As to `Nc1ncnc2c1ncn2[C@@H]1O[C@H](COP(=O)(O)O)[C@@H](O)[C@H]1O`, the inhibition entry in experiment [5] is “inactive”. The thermal shift (ΔTm) in experiment [6] is under 1 °C.
In the case of `Nc1ncnc2c1ncn2[C@@H]1O[C@H](CNc2c(Nc3cccc([N+](=O)[O-])c3)c(=O)c2=O)[C@@H](O)[C@H]1O`, the inhibition entry in experiment [3] is “inactive”.
As to `Nc1ncnc2c1ncn2C1OC(CNC(=O)[C@H](CC(=O)O)NC(=O)OCC2c3ccccc3-c3ccccc32)[C@@H](O)C1O` (single isomer, unassigned), in experiment [4], the inhibition result was “inactive”.
As to `Nc1ncnc2c1ncn2[C@@H]1O[C@H](CNc2c(NCc3ccc(F)cc3)c(=O)c2=O)[C@@H](O)[C@H]1O`, in experiment [3], the inhibition entry is “inactive”.
`COc1ccc(CNc2c(NC[C@H]3O[C@@H](n4cnc5c(N)ncnc54)[C@H](O)[C@@H]3O)c(=O)c2=O)cc1`: in experiment [4], the inhibition result was “inactive”.
Still for that read-out and setting: for `Nc1ncnc2c1ncn2C1OC(CNC(=O)CSc2nnnn2-c2ccccc2)[C@@H](O)[C@H]1O` (single isomer, unassigned) the value was “inactive”; for `Nc1ncnc2c1ncn2C1OC(CNC(=O)Cc2nnn[nH]2)[C@@H](O)[C@H]1O` (single isomer, unassigned), “inactive”.
Turning to `Nc1ncnc2c1ncn2[C@@H]1O[C@H](COP(=O)(O)OP(=O)(O)O)[C@@H](O)[C@H]1O`, the inhibition result in experiment [5] is “inactive”. The shift in melting temperature (ΔTm) in experiment [6] is under 1 °C.
Regarding `Cc1ccc(CNc2c(NC[C@H]3O[C@@H](n4cnc5c(N)ncnc54)[C@H](O)[C@@H]3O)c(=O)c2=O)cc1`, the inhibition entry in experiment [4] is “Active”. Also, the inhibition entry in experiment [1] and in experiment [2] was “inactive” throughout.
`Nc1ncnc2c1ncn2[C@@H]1O[C@H](CNc2c(NCc3ccccc3)c(=O)c2=O)[C@@H](O)[C@H]1O`: the inhibition entry in experiment [4] is “inactive”.
Consider `Nc1ncnc2c1ncn2[C@@H]1O[C@H](CNc2c(Nc3cccc(O)c3)c(=O)c2=O)[C@@H](O)[C@H]1O`, for which the inhibition result in experiment [3] was “inactive”.
Same read-out and setting: under `CCCCNc1c(NC[C@H]2O[C@@H](n3cnc4c(N)ncnc43)[C@H](O)[C@@H]2O)c(=O)c1=O` stands “inactive”.
The compound `Nc1ncnc2c1ncn2[C@@H]1O[C@H](COP(=O)(O)OP(=O)(O)OC[C@@H]2O[C@H](O)[C@@H](O)[C@H]2O)[C@@H](O)[C@H]1O` came in with an equilibrium dissociation constant (Kd) in experiment [7] of 0.9 µM. In addition, in experiment [5], the inhibition result is “Active”. Further, the shift in melting temperature (ΔTm) in experiment [6] was 5 °C.
